Test results from ChEMBL document CHEMBL4177625, “Ability of higenamine and related compounds to enhance glucose uptake in L6 cells” (Bioorg Med Chem, 2017).
Each block holds one compound with its values, some of them ahead of it. Calls of active or inactive are those of the source. The rule behind the calls is not given here.

Legend:
Type in all cases: functional
[1] = molecular target: Beta-2 adrenergic receptor (Rattus norvegicus, UniProt P10608); assay: Agonist activity at beta2 adrenergic receptor in rat L6 cell lysate assessed as increase in intracellular 2-deoxyglucose uptake preincubated for 4 hrs followed by 2-deoxyglucose addition measured after 20 mins by fluorescence-based enzymatic assay relative to control
Chain of Beta-2 adrenergic receptor (P10608 whole entry): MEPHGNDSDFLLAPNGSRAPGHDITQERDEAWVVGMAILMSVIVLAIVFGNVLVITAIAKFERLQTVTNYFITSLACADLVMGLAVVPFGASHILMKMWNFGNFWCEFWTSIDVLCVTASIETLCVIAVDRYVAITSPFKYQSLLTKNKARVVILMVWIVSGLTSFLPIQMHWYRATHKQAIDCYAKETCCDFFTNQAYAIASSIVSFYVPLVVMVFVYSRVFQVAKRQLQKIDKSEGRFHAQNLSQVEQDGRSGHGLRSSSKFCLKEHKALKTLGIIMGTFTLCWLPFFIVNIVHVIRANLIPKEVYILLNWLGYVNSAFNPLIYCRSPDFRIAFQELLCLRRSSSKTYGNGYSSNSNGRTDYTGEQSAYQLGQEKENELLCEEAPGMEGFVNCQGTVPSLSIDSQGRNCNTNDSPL
In short: (§1)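 L6 rat myoblasts (JCRB9081) were grown in DMEM with 10% FBS at 37°C under 10% CO2. At confluence they were differentiated in DMEM with 2% horse serum for 6–8 days. Cells were serum-starved, then exposed to sample in serum-free DMEM for 4 h, with 100 nM insulin as the positive control. They were rinsed in KRPH buffer pH 7.4 and given 1 mM 2-deoxyglucose for 20 min. After washing, cells were lysed in 0.05 M NaOH and lysate 2-deoxyglucose was quantified enzymatically by fluorescence.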

[2] = molecular target: Beta-2 adrenergic receptor (Rattus norvegicus) (UniProt P10608); assay: Agonist activity at beta2 adrenergic receptor in rat L6 cell lysate assessed as increase in intracellular 2-deoxyglucose uptake at 10 to 100 uM preincubated for 4 hrs followed by 2-deoxyglucose measured after 20 mins by fluorescence-based enzymatic assay relative to control; in short: as §1
Chain of Beta-2 adrenergic receptor (Rattus norvegicus) (P10608 whole entry, looked up): as the sequence (P10608 whole entry) above

[3] = molecular target: Beta-2 adrenergic receptor (Rattus norvegicus) (UniProt P10608); assay: Agonist activity at beta2 adrenergic receptor in rat L6 cell lysate assessed as increase in intracellular 2-deoxyglucose uptake at 0.1 to 100 uM preincubated for 4 hrs followed by 2-deoxyglucose measured after 20 mins by fluorescence-based enzymatic assay relative to higenamine
In short: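 Differentiated L6 rat myotubes (2% horse serum, 6–8 days post-confluence) serum-starved, then exposed to sample in serum-free DMEM for 4 h; insulin 100 nM as positive control. Rinsed with KRPH buffer (pH 7.4), given 1 mM 2-deoxyglucose for 20 min, washed thrice, lysed in 0.05 M NaOH; lysate 2-deoxyglucose measured enzymatically by fluorescence.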

[4] = molecular target: Beta-2 adrenergic receptor (Rattus norvegicus) (UniProt P10608); assay: Agonist activity at beta2 adrenergic receptor in rat L6 cell lysate assessed as increase in intracellular 2-deoxyglucose uptake at 0.5 to 100 uM preincubated for 4 hrs followed by 2-deoxyglucose measured after 20 mins by fluorescence-based enzymatic assay relative to control; in short: as §1
[5] = molecular target: Beta-2 adrenergic receptor (Rattus norvegicus) (UniProt P10608); assay: Agonist activity at beta2 adrenergic receptor in rat L6 cell lysate assessed as increase in intracellular 2-deoxyglucose uptake at more than 5 uM preincubated for 4 hrs followed by 2-deoxyglucose measured after 20 mins by fluorescence-based enzymatic assay relative to control; in short: as §1
[6] = molecular target: Beta-2 adrenergic receptor (Rattus norvegicus) (UniProt P10608); assay: Agonist activity at beta2 adrenergic receptor in rat L6 cell lysate assessed as increase in intracellular 2-deoxyglucose uptake at 100 uM preincubated for 4 hrs followed by 2-deoxyglucose measured after 20 mins by fluorescence-based enzymatic assay relative to control; in short: as §1
[7] = molecular target: Beta-2 adrenergic receptor (Rattus norvegicus) (UniProt P10608); assay: Agonist activity at beta2 adrenergic receptor in rat L6 cell lysate assessed as increase in intracellular 2-deoxyglucose uptake at 0.1 to 100 uM preincubated for 4 hrs followed by 2-deoxyglucose measured after 20 mins by fluorescence-based enzymatic assay relative to control; in short: as §1

Compound: Oc1ccc(C[C@H]2NCCc3cc(O)c(O)cc32)cc1 [(+)-HIGENAMINE]
EC50 [1]: 4500 nM

Compound: Oc1ccc(C[C@@H]2NCCc3cc(O)c(O)cc32)cc1 [(-)-HIGENAMINE]
EC50 [1]: 600 nM

Compound: OC[C@H]1O[C@@H](Oc2ccc(C[C@H]3NCCc4cc(O)c(O)cc43)cc2)[C@H](O)[C@@H](O)[C@@H]1O
EC50 [1]: 9000 nM

Compound: COc1cc2c(cc1O)C(Cc1ccc(O)cc1)NCC2 (stereo unspecified)
Activity [3]: 40%
fold change (FC) [4]: 1.6

Compound: Oc1ccc(CC2NCCc3cc(O)c(O)cc32)cc1 (stereo unspecified)
Activity [2]: Active
fold change (FC) [5]: > 2

Compound: COc1cc2c(cc1O)CCNC2Cc1ccc(O)cc1 (stereo unspecified)
fold change (FC) [6]: 1.2
Activity [4]: Active

Compound: CNC[C@H](O)c1ccc(O)c(O)c1
Activity [2]: Active

Results, then the compound that gave them:

Activity [2]: Active
Compound: NC[C@H](O)c1ccc(O)c(O)c1

EC50 [1]: 1300 nM
Compound: OC[C@H]1O[C@@H](Oc2ccc(C[C@@H]3NCCc4cc(O)c(O)cc43)cc2)[C@H](O)[C@@H](O)[C@@H]1O

fold change (FC) [6]: 1.2
Activity [4]: Active
Compound: CN1CCc2cc(O)c(O)cc2C1Cc1ccc(O)cc1 (stereo unspecified)

Activity [7]: Active
Compound: COc1cc2c(cc1OC)C(Cc1ccc(O)cc1)NCC2 (stereo unspecified)

Activity [7]: Active
Compound: COc1ccc(CC2NCCc3cc(O)c(O)cc32)cc1 (stereo unspecified)
